This note sets out measurements from ChEMBL document CHEMBL4350999, “Enhanced tumor retention of NTSR1-targeted agents by employing a hydrophilic cysteine cathepsin inhibitor” (Eur J Med Chem, 2019).

For assay [1], the target named is T1, Cathepsin B (Homo sapiens, UniProt P07858). Kind of assay: Inhibition of human liver cathepsin B assessed as inhibition constant using Z-Arg-Arg-AMC as substrate measured every 5 mins for 1 hr by fluorescence assay.
Assay [2] has as its target T1, Cathepsin B. Put plainly: Inhibition of human liver cathepsin B assessed as second order rate constant using Z-Arg-Arg-AMC as substrate measured every 5 mins for 1 hr by fluorescence assay. In short, it runs like this: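 Human liver cathepsin B, 2 nM final, in 0.1 M phosphate pH 5.8 (1 mM EDTA, 2.7 mM DTT, 0.03% Brij35). Enzyme mixed with conjugate (1–500 nM final), then Z-Arg-Arg-AMC added (800 μM final); 37 °C. […] Biological triplicate.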

Assay [3] addresses T1, Cathepsin B. Put plainly: Inhibition of human liver cathepsin B assessed as pseudo Michaelis-Menten constant at 10 nM using varying levels of Z-Arg-Arg-AMC as substrate measured every 5 mins for 1 hr by fluorescence assay.

Activity calls are given as the source filed them. No cut-off for these calls is given here.

As for `CC(C)C[C@H](NC(=O)CCC(=O)O)C(=O)N[C@@H](CCCNC(=N)N)C(=O)NCCN=[N+]=[N-]`, the inhibition result in assay [1] and in assay [2] was “inactive” each time. The K in assay [3] is 185 µM.
